Screening results from PubChem BioAssay.
An excerpt weighted towards active compounds, which were near 2.7% of everything screened.
PAFAH1B2 inh: PAFAH1B2 (human) inhibition; AID 492953; recombinant PAFAH1B2, FP-rhodamine activity probe, fluorescence polarization; inhibition, % at 3.39 µM; P68402; actives 1.2% (n = 340,000);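 active means inhibition above the mean of all tested compounds plus 3 SD, cut at about 24% in these data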;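 further: 0% = enzyme with DMSO and 100% = wells lacking PAFAH1B2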
PAFAH2 inh: inhibitors of human PAFAH2 | recombinant PAFAH2, FP-rhodamine activity probe, fluorescence polarization | Q99487 | actives 0.99% (n = 340,000) | AID 492956 | inhibition, % at 3.39 µM;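 active means inhibition above the mean over all tested compounds plus 3 SD, cut at about 30% in these data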;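 further: inhibitors block probe labeling of enzyme so polarization drops; 0% = enzyme with DMSO and 100% = wells lacking PAFAH2 protein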
PAFAH1B3 FP inh: blocks human PAF acetylhydrolase 1B catalytic subunit 3. Q15102. recombinant PAFAH1B3, FP-rhodamine probe, fluorescence polarization. inhibition, % at 3.39 µM. actives 0.28% (n = 340,000). AID 492972;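 active means inhibition above the screen-wide average of all tested compounds plus 3 SD, cut at about 25% in these data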;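 further: 0% = enzyme with DMSO only and 100% = wells lacking PAFAH1B3 protein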
RBBP9 inhibitor: inhibitors of human serine hydrolase RBBP9 | inhibition, % at 7.94 µM | actives 0.2% (n = 220,000) | recombinant RBBP9, FP-Rh probe fluorescence polarization | AID 1515 | O75884;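 active means inhibition above the campaign mean of all tested compounds plus 3 SD, cut at about 14% in these data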;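 further: plate controls were DMSO wells with RBBP9 for no effect and wells lacking RBBP9 protein for full effect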
Target sequence (O75884 whole entry, looked up): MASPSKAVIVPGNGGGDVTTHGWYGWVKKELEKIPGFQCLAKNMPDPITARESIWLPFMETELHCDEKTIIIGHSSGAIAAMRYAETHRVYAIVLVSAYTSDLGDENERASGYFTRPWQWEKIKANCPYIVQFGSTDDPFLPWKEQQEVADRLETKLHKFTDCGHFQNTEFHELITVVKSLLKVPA
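System: RBBP9 protein / Quantity: 2.5 µM RBBP9 dispensing solution, before mixing / Also added: Serine-hydrolase probe FP-Rh, 375 nM pre-mixing / Dosing: 7.94 µM single dose, 0.794% DMSO / Timing: enzyme-compound preincubation 30 min, then probe labeling 45 min, 25 °C / Signal: FP readout at 525/598 nm / Controls: DMSO-treated enzyme wells and wells lacking RBBP9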
pPAFAH FP inh: inhibitors of human plasma PAF acetylhydrolase (pPAFAH); actives 1.5% (n = 330,000); inhibition, % at 3.39 µM; recombinant pPAFAH, FP-rhodamine probe fluorescence polarization; Q13093;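 active means inhibition above the mean inhibition across the screen plus 3 SD, cut at about 25% in these data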;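 further: inhibitors block binding of the rhodamine activity-based probe so polarization drops; 0% = enzyme with DMSO and 100% = wells lacking pPAFAH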
Target sequence (Q13093 whole entry, looked up): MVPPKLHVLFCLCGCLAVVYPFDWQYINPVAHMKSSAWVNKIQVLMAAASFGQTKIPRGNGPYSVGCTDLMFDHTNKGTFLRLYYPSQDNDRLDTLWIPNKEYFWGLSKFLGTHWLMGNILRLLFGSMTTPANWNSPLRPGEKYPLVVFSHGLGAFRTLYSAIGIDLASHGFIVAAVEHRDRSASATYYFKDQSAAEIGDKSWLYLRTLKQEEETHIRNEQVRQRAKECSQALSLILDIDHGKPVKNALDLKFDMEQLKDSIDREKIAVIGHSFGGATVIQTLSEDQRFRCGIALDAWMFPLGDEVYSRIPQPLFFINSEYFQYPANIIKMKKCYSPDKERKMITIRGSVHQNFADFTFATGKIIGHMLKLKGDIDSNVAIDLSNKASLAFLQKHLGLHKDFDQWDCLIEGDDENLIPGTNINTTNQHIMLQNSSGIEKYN
An asterisk follows results filed as active; · = no result given.

SMILES | PAFAH1B2 inh | PAFAH2 inh | PAFAH1B3 FP inh | RBBP9 inhibitor | pPAFAH FP inh
O=c1c2cc(N3CCOCC3)ccc2[nH]c(=S)n1Cc1ccccc1Cl | 1.4 | 4.7 | 9.5 | 0.0 | 4.8
Cc1ccc(C)c(N=Nc2ccc(O)c3ncccc23)c1 | -1.8 | -1.8 | 6.7 | 4.5 | 26.6*
CN(C)c1ccc2cc(S(=O)(=O)O)cc(O)c2c1 | 37.6* | 37.6* | 52.1* | · | ·
Cc1ccc(CSCC(=O)NCc2cccs2)cc1 | 0.4 | -3.2 | 8.1 | -3.7 | 1.8
Nc1cc2nsnc2cc1Br | 43.2* | 56.3* | 59.5* | -4.1 | 4.0
Cc1nc2ccc(NC(=O)Cc3c(F)cccc3Cl)cc2s1 | 2.5 | -6.0 | 1.0 | 6.0 | 5.4
COc1cc(-c2nc(-c3ccccc3)c(-c3cccs3)[nH]2)cc(OC)c1O | 17.2 | 20.2 | 15.2 | -1.6 | 32.4*
O=C(O)c1ccccc1N=Nc1c(O)[nH]c2ccc([N+](=O)[O-])cc12 | 8.6 | 36.9* | 17.8 | · | 20.6
C=CCN1C(=O)c2ccc(C(=O)OCC(=O)N(CC)c3c(N)n(Cc4ccccc4)c(=O)[nH]c3=O)cc2C1=O | 2.6 | 1.0 | 3.5 | · | ·
Cn1cc2cc([N+](=O)[O-])ccc2n1 | 1.4 | 2.8 | -4.0 | -7.5 | 1.1
Cc1ccc(Nc2nc(-c3cccnc3)nc3ccccc23)cc1 | 0.4 | -2.3 | 3.3 | -18.6 | -7.6
O=C(COC(=O)Cc1ccsc1)Nc1ccc(Cl)cn1 | 2.1 | 3.4 | 5.5 | · | 27.8*
CCOc1ccccc1/C=N/NC(=O)c1cccc(S(=O)(=O)N(CC)CC)c1 | -1.1 | -2.9 | 1.3 | -6.8 | -1.1
Cn1c(N)c(C(=O)CSc2nn(-c3ccccc3)c(=S)s2)c(=O)n(C)c1=O | 4.8 | 1.3 | -0.7 | · | ·
CCOC(=O)c1ccc(N2CCN(c3ccc(F)cc3)CC2)c(NC(=O)Nc2cccc(OC)c2)c1 | -2.8 | -21.4 | -17.2 | -6.6 | 29.1*
O=C(N=Nc1c(O)[nH]c2ccc([N+](=O)[O-])cc12)c1ccccc1Cl | 5.9 | 11.6 | 3.8 | -12.2 | 2.5
CC1CCC2(CC1)NC(=O)N(CC(=O)Nc1sc3c(c1C(N)=O)CCC3)C2=O (stereo unspecified) | 9.5 | 18.6 | 11.0 | 13.2 | 24.6*
CCCCc1nnc(NC(=O)CCS(=O)(=O)c2ccc(Cl)cc2)s1 | 10.3 | 1.9 | -0.1 | · | 3.6
O=C(O)C/C(=C\c1ccc(N2CCOCC2)c([N+](=O)[O-])c1)c1nc2ccccc2s1 | 4.2 | 12.4 | -7.5 | -8.3 | 26.0*
CC(C)CSc1nc2c(c(=O)[nH]c(=O)n2C)n1CCc1ccccc1 | 4.4 | -2.7 | 0.7 | -9.1 | 5.1
CC(C)(C)c1ccc(C(CC(=O)O)NC(=O)C23CC4CC(CC(C4)C2)C3)cc1 (stereo unspecified) | 25.5* | 10.4 | -6.6 | · | 31.1*
C=CCN(c1ccccc1)S(=O)(=O)c1cccc(C(=O)NC2CCN(Cc3ccccc3)CC2)c1 | 10.1 | -0.5 | 3.2 | · | 4.3
COc1ccccc1NS(=O)(=O)c1ccc(O)c(C(=O)OCC(=O)Nc2ccccc2F)c1 | 7.1 | 34.4* | 6.7 | -1.7 | 2.9
CC(Sc1ncccn1)C(=O)Nc1ccc2c(c1)OCO2 (stereo unspecified) | 6.1 | 6.9 | 2.2 | · | 4.0
CC1(c2ccc(OC(F)F)cc2)NC(=O)N(CC(=O)Nc2ccc3[nH]c(=O)[nH]c3c2)C1=O (stereo unspecified) | 1.8 | 1.1 | 0.2 | · | 28.5*
SMILES | PAFAH1B2 inh | PAFAH2 inh | PAFAH1B3 FP inh | RBBP9 inhibitor | pPAFAH FP inh
O=C(O)CSc1cc(NS(=O)(=O)c2cccc([N+](=O)[O-])c2)c2ccccc2c1O | 27.6* | 27.7 | 49.3* | 1.9 | ·
O=C(COC(=O)Cc1ccsc1)Nc1ccc(F)cc1Cl | -1.9 | -3.6 | 4.1 | · | 28.7*
CCC1S/C(=N\S(=O)(=O)c2cccs2)N(C2CCCCC2)C1=O (stereo unspecified) | 25.2* | -1.7 | 3.9 | 3.1 | 1.2
COc1ccc(N=Cc2c(C)[nH][nH]c2=O)cc1 | 0.1 | 3.7 | 2.0 | -5.2 | 5.3
CC(=O)Oc1cc2c3c(c1)/C(=C1/SC(=S)NC1=O)C(=O)N3C(C)(C)C=C2C | 48.1* | 37.2* | 15.8 | 5.3 | 30.1*
COc1ccc(CNC(=O)COC(=O)c2ccc(OCc3c(C)noc3C)cc2)cc1OC | 4.4 | 0.0 | -0.7 | -5.3 | 2.9
Cc1nnc(SCC(=O)NC2CCCCC2)s1 | 0.3 | -2.4 | 1.0 | 1.7 | 1.3
O=S(=O)(NCCCCCNS(=O)(=O)c1ccc(F)cc1)c1ccc(F)cc1 | 7.1 | 6.0 | 2.9 | -7.9 | 14.9
CCCNC(=O)c1ccc(-c2nn(C)c(=O)c3ccccc23)cc1 | 2.2 | 1.7 | 3.3 | · | 32.4*
COC(=O)c1ccc(OC(=O)/C=C/c2ccco2)cc1 | 5.6 | 25.7 | 5.9 | · | 5.2
Clc1nccc(N2CCN(c3ccccc3Cl)CC2)n1 | · | · | · | · | 0.5
COCCN1C(=O)N[C@@H](c2ccco2)C(C(C)=O)=C1C | 4.4 | 0.3 | 23.1 | -10.1 | -6.9
CC(CC(=O)NCCc1ccc(Cl)cc1)S(=O)(=O)c1ccc2c(c1)NC(=O)CO2 (stereo unspecified) | 30.2* | 4.4 | 3.3 | · | 4.3
COC(=O)CS(=O)(=O)c1ccsc1C(=O)Nc1ccc(F)c(F)c1 | 1.8 | 1.4 | -1.4 | -30.9 | -12.3
CCOc1ccc(CCNC(=O)c2ccc(CS(=O)Cc3ccc(Cl)cc3)o2)cc1 (stereo unspecified) | 4.1 | -5.6 | 9.7 | · | 24.4
CC1c2[nH]c3ccccc3c2C[C@H]2C(=O)N(CCO)CC(=O)N12 (stereo partly specified) | 1.6 | 14.6 | 1.2 | · | 2.8
COc1ccc(Br)cc1C1CC(=O)C(C)C(c2cc(Br)ccc2OC)N1 (stereo unspecified) | 2.3 | -0.2 | -2.2 | · | 11.0
Cc1ccccc1NC(=O)c1c2c(nc3ccccc13)CCC2 | 7.3 | 11.1 | 11.8 | 3.0 | 7.7
CCN1CCN(C(=O)c2ccc(CSc3ccc(C)cc3)cc2)CC1 | 40.0* | 11.6 | 6.2 | -8.6 | 4.5
Cc1cccc(C(=O)OCC(=O)NC2CCCCCCC2)c1 | 7.7 | 91.5* | 6.0 | · | 29.4*
O=C(NCc1ccco1)C(=O)c1cn(CC(=O)N2CCCC2)c2ccccc12 | 3.0 | -0.9 | 5.6 | 2.9 | 5.7
COc1ccc2c(CC(=O)NC3CCCc4ccccc43)coc2c1 (stereo unspecified) | 5.0 | 2.3 | 10.1 | -4.5 | 8.3
CC(C)(C)OC(=O)N1CCC(C(N)=O)CC1 | 4.7 | 5.5 | -0.8 | -3.6 | 1.4
